DENV2 CPE rescue – inhibitors of DENV2 cytopathic effect, primary screen, cell-based, plate reader, single concentration | CPE inhibition, % at 9.99 µM | DENV2-infected cells, cytopathic effect rescue | hit rate 1.7% among 350,000; in the data active = CPE inhibition above about 20%, passing the limit was not always enough; inconclusive = no clear call, values can overlap the other calls; tested in BHK-21 cells;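 also: 0% = median of neutral control wells and 100% = median of positive control wells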
PglD DTNB – C. jejuni PglD acetyltransferase inhibitors, primary screen, biochemical, DTNB colorimetric, single point; purified PglD enzyme, DTNB colorimetric CoA detection; inhibition, % at 12.5 µM; hit rate 0.098% among 360,000; in the data active = inhibition above about 16%, passing the limit was not always enough; inconclusive = no clear call, values can overlap the other calls
PGC1a acetyl inh – inhibitors of PGC1a acetylation signal, primary screen, cell-based, U2OS, AlphaScreen, inhibitor mode; AlphaScreen anti-acetyl-lysine; with virally co-expressed GCN5 acetyltransferase; inhibition, % at 15.6 µM; hit rate 0.17% among 350,000;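 active = every replicate shows inhibition of at least 40%; inconclusive = mean inhibition at least 40% but some replicate below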;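 also: 0% = neutral control wells and 100% = positive control wells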
FN deposit inh – inhibitors of fibronectin matrix deposition, primary screen, AH1F cells, Alexa488-fibronectin fluorescence, plate reader; inhibition, % at 12.6 µM; AH1F fibroblasts, overnight; hit rate 0.086% among 350,000;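 active = mean inhibition across replicates of 30% or more, regardless of how many single replicates reach that level; inconclusive = mean under 30% yet at least half of replicates reach 30%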;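 also: positive control wells lacked labelled fibronectin entirely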
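material = AH1F fibroblast monolayer depositing Alexa488-labelled fibronectin into matrix | amount = 10000 AH1F cells/well | buffer or medium = DMEM plus 2% serum, read in PBS | incubation = 1 h cell adhesion before compound, then overnight fibronectin incubation | detection = fluorescence at 485 nm excitation, 525 nm emission | evaluation = percent inhibition as loss of matrix-bound fibronectin fluorescence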
HIV Env fusion – inhibitors of HIV-1 Env-driven cell-cell fusion, primary screen, HeLa-JRFL effector, CEM21 target cells, luciferase; inhibition, % at 12.3 µM; hit rate 1.1% among 360,000;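 active = mean replicate inhibition score of at least 50 and every replicate individually at or above 50; inconclusive = only one of the two criteria met; inactive = mean below 50 and not all replicates reaching 50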;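 also: 0% = plate neutral controls and 100% = maraviroc near 300 nM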
Ecoli rRNA inh – reduced GFP signal of wild-type E. coli, primary screen, bacterial rRNA inhibitor project, GFP/RFP fluorescence, OD600, single point | E. coli WT GFP vs humanized-ribosome RFP mutants, 24 h; active compounds read low; DMSO median 0, no signal -100 | GFP signal change (wild-type ribosome), % (concentration not given with the values) | hit rate 1.6% among 350,000;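 active = significant combined selectivity score with lowered wild-type GFP, culture density cut under 30%, mutant RFP and density less affected; inactive = any of these conditions unmet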
Starred values were filed as active, the others as inactive; ? = inconclusive; . = no result shown; [ ] = remark or other dose. The list is not random: actives were taken first. Their share in the collection is about 3.5%.

SMILES	DENV2 CPE rescue	PglD DTNB	PGC1a acetyl inh	FN deposit inh	HIV Env fusion	Ecoli rRNA inh
O=C(/C=C/c1ccc(Br)cc1)c1ccc(NC2=NCCCS2)cc1	2	.	.	5	-36	-13
CCC(=O)N1CC[C@@H]2[C@H]1c1cc(-c3ccc(F)cc3)ccc1N(C)[C@@H]2CO	-10	3	1	-3	.	-8
Cc1ccc(C(C(=O)NC2CCCCC2)N(C(=O)Cc2c[nH]c3ccccc23)c2ccccc2)o1 (centres undefined)	.	7	-19	2	112*	.
CC(=O)Nc1ccc(NC(=O)CCCSc2nc3ccccc3[nH]2)cc1	-1	4	-2	0	-6	2
C[C@@H]1CN([C@@H](C)CO)C(=O)c2cc(NC(=O)CCCCCC(=O)Nc3ccccc3N)ccc2O[C@@H]1CN(C)Cc1ccc2c(c1)OCO2	20*	.	9	.	.	2
O=C(Nc1nc2ccc(F)cc2s1)C1=COCCO1	-4	-4	.	-2	-23	-20*
Cc1c(C)c2c(OCC(=O)N3CCC[C@H]3C(=O)O)cc3c(c2oc1=O)CCC(C)(C)O3	-11	6	7	.	.	0
CCN(C[C@H]1N[C@@](C)(C(=O)OC)[C@H]2C(=O)N(C)C(=O)[C@@H]12)C(=O)Nc1ccc(F)cc1	-10	-4	.	3	-39	12
CC(C)NC(=O)N1CCCCN2[C@H](CO)[C@H](c3ccc(C#CC4CC4)cc3)[C@H]2C1	66*	2	0	.	.	-1
O=C(c1ccccn1)N1C[C@H]2[C@@H](c3ccccc31)[C@H](CO)N2C(=O)C1CC1	-11	2	-7	-6	.	4
CCNC(=O)Cc1ccc(S(=O)(=O)N2CCOCC2)s1	?	3	.	-4	.	2
C[C@H](CO)N1C[C@H](C)[C@@H](CN(C)Cc2cccnc2)Oc2ncc(C3=CCCCC3)cc2C1=O	2	-2	-29	-14	-18[16.7 µM]	0
Cc1ccc([C@H]2C[C@@H](n3cc(-c4ccc(F)cc4)nn3)[C@H](O)CN2C(=O)c2cccs2)cc1	32*	.	12	9	.	-6
COc1cccc(C2(c3cccc(OC)c3)CC2C(=O)Nc2ccc(F)cc2)c1 (centres undefined)	32*	2	-8	0	-1	-10
COc1ccc(NC(=O)/C(Cl)=C(/Cl)S(=O)(=O)Cc2ccccc2)cn1	.	14	64*	.	.	.
COc1ccc(CNCCC(c2ccc(OC(C)C)cc2)c2ccccc2OC)cc1 (centres undefined)	0	.	.	4	?	-56
CCN(C[C@@H]1N[C@H](CO)[C@H]1c1ccc(-c2cccc(C#N)c2)cc1)C(=O)COC	-13	1	-1	-11	.	0
Cc1nc2ccc(N)cc2c(=O)n1Cc1ccc(Cl)cc1	.	-6	5	-8	-35	.
Cc1nc2ccccc2c2oc(C(=O)N3CC(C)CC(C)C3)cc12 (centres undefined)	0	-1	-11	2	2	-6
C[C@@H]1CN([C@@H](C)CO)C(=O)c2cc(/C=C/c3ccccc3)cnc2O[C@H]1CN(C)C	-12	-1	-9	9	-4[16.7 µM]	1
CN(C)C(=O)c1ccc(-c2ccc3c(c2)[C@@H]2[C@@H](CCN2C(=O)C2CC2)[C@@H](CO)N3C)cc1	2	2	9	-2	.	-3
CN(C)CCCN(Cc1ccccc1)C(=S)Nc1ccc(F)c(Cl)c1	5	.	2	-4	6	-46*
Cc1noc(C)c1NC(=O)Nc1ccc2c(c1)CC(=O)N([C@@H](C)CO)C[C@H](C)[C@H](CN(C)C(=O)Nc1ccccc1)O2	-3	2	10	.	-15[16.7 µM]	4

Screens as filed in PubChem BioAssay.
